Consider 19 molecules from ChEMBL document CHEMBL3734693, “Discovery of potent, selective, and orally bioavailable inhibitors of interleukin-1 receptor-associate kinase-4” (Bioorg Med Chem Lett, 2015).

Series [1] concerns the target T1, Interleukin-1 receptor-associated kinase 4 (Homo sapiens, UniProt Q9NWZ3).
T1 sequence (Q9NWZ3 whole entry): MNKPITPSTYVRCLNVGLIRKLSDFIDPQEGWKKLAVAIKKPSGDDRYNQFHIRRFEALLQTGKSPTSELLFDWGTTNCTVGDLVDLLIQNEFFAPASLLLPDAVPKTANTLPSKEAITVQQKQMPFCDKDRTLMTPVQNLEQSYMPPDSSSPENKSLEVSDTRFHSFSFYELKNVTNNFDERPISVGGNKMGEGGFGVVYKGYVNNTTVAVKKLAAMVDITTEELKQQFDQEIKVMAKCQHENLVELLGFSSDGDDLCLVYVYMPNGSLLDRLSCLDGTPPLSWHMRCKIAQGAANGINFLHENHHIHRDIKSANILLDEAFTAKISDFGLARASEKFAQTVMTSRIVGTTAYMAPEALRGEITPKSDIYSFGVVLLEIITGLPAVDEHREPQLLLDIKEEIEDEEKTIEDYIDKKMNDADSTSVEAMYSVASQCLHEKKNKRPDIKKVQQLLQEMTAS
Nature of the series: Inhibition of recombinant full length IRAK-4 (unknown origin) using the biotinylated substrate RRRVTSPARRS by chemiluminescent ELISA. (In general: ELISA stands for enzyme-linked immunosorbent assay.)

Series [2] is described as follows: Permeability of the compound. The settings on record: not told; read-out: permeability. It counts as ADME.
The nature of series [3]: Solubility of the compound at pH 7.4. It counts as physicochemical. As to conditions: buffer.
Series [4] addresses T2, Mitogen-activated protein kinase kinase kinase 7 (Homo sapiens, UniProt O43318).
T2 sequence (O43318 whole entry): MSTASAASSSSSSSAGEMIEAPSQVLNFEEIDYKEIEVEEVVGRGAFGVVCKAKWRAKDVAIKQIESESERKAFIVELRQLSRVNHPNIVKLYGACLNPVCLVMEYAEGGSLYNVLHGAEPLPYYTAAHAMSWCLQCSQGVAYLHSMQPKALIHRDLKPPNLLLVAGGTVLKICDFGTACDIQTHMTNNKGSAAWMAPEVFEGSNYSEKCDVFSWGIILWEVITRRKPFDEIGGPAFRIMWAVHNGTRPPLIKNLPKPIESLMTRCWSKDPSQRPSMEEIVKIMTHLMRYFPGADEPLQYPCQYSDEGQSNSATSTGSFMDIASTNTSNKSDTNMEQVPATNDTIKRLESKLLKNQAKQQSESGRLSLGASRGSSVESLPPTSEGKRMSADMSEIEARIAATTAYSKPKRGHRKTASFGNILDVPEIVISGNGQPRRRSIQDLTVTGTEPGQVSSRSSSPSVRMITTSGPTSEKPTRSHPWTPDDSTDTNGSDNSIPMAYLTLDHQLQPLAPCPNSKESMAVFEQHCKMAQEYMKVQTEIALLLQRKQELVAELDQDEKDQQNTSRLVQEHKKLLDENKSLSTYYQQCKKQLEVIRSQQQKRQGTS
Nature of the series: Inhibition of TAK1 (unknown origin).

Series [5] can be described thus: Inhibition of Interleukin-1 induced Nuclear factor-kappa-B activation in primary human monocyte by electrophoretic mobility shift assay. (A gel shift assay detects complexes by their altered migration in electrophoresis.)
For series [6], the target named is Interleukin-1 receptor-associated kinase 1 (Homo sapiens, UniProt P51617). Nature of the series: Inhibition of IRAK-1 (unknown origin).
The subject of series [7] is Rattus norvegicus. Briefly: AUC in rat at 0.5 mg/kg, iv and 2 mg/kg, po. It counts as ADME, organism-based. The settings on record: in vivo. An outline of the steps: (§1)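 Rats were given the compound intravenously at 0.5 mg/kg and orally at 2.0 mg/kg. Clearance, half-life, AUC and oral bioavailability were determined from these two dosings.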
Series [8] in a line: Clearance in rat at 0.5 mg/kg, iv and 2 mg/kg, po. It counts as ADME, organism-based. The settings on record: in vivo. The procedure, abridged:
as §1

Series [9] can be described thus: Half-life in rat at 0.5 mg/kg, iv and 2 mg/kg, po. It counts as ADME, organism-based. The settings on record: in vivo. The procedure, abridged:
as §1

Series [10] can be described thus: Oral bioavailability in rat at 2 mg/kg. It counts as ADME, organism-based. As to conditions: in vivo. The procedure, abridged:
as §1

The species entered for series [11] is Homo sapiens. Briefly: Ratio of Ki for IRAK-1 (unknown origin) to Ki for recombinant full length IRAK-4 (unknown origin).
The species named for series [12] is Homo sapiens. Briefly: Ratio of Ki for TAK1 (unknown origin) to Ki for recombinant full length IRAK-4 (unknown origin).
Series [13] is filed under the species Homo sapiens. Briefly: Selectivity for recombinant IRAK-4 (unknown origin) over EGFRK (unknown origin).
The species entered for series [14] is Homo sapiens. Nature of the series: Selectivity for recombinant IRAK-4 (unknown origin) over CDK2 (unknown origin).
The species named for series [15] is Homo sapiens. Briefly: Selectivity for recombinant IRAK-4 (unknown origin) over LCK (unknown origin).
Series [16] is filed under the species Homo sapiens. Nature of the series: Selectivity for recombinant IRAK-4 (unknown origin) over PKC (unknown origin).
For series [17], the species on record is Homo sapiens. Nature of the series: Selectivity for recombinant IRAK-4 (unknown origin) over PKA (unknown origin).
Series [18] is filed under the species Homo sapiens. Briefly: Selectivity for recombinant IRAK-4 (unknown origin) over Akt1 (unknown origin).
The species entered for series [19] is Homo sapiens. Nature of the series: Selectivity for recombinant IRAK-4 (unknown origin) over CaMK (unknown origin).
The species entered for series [20] is Homo sapiens. Nature of the series: Selectivity for recombinant IRAK-4 (unknown origin) over pp60SRC (unknown origin).

Molecules are shown by their SMILES. ≈ marks a conversion by molar mass, not a printed value.

Sequence of Interleukin-1 receptor-associated kinase 1 (P51617 whole entry): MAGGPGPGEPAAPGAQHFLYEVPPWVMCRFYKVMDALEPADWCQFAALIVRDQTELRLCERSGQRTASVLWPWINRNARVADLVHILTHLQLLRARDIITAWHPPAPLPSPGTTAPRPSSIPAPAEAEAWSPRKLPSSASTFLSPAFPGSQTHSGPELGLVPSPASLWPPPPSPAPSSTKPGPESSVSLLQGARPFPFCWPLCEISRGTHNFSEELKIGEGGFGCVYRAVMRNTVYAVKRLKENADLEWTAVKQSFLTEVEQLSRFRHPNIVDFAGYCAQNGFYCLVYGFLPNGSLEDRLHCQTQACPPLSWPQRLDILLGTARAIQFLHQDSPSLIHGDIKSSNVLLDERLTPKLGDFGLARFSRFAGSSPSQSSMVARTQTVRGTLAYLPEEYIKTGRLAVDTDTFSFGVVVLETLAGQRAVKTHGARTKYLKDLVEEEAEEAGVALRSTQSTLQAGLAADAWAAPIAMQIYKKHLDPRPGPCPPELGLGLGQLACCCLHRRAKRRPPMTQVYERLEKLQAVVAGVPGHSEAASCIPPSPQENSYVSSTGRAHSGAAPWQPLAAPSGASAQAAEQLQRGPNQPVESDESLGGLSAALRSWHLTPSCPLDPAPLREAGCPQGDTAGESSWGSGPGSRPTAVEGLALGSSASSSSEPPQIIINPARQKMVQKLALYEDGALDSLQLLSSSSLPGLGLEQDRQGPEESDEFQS

For orientation: Ki means the equilibrium dissociation constant of an inhibitor or competing ligand from its target. What is called solubility is the concentration that dissolves in the medium under given conditions. A low value points to little dissolved substance. With `O=C(Nc1nc2cc(CO)ccc2n1[C@H]1CC[C@H](O)CC1)c1cccc([N+](=O)[O-])c1`, the Ki in series [1] was determined as 11 nM. Also, the Papp in [2] is less than 1 ×10⁻⁶ cm/s. Besides, in series [3], the concentration in solution (solubility) was 4.9 µg/mL (≈ 11.9 µM).
By IC50 is commonly meant the midpoint of a concentration-inhibition curve. On to `O=C(Nc1nc2cc(CN3CCCCC3)ccc2n1-c1ccccc1)c1cccc([N+](=O)[O-])c1`, for which the Ki in series [4] worked out at 800 nM; in series [1], 8.2 nM; in series [6], 374 nM. In addition, the IC50 in [5] stood at 100 nM.
With `CC(C)(C)C(=O)Oc1ccc2c(c1)nc(NC(=O)c1cccc([N+](=O)[O-])c1)n2-c1ccc(CCCO)cc1`, the IC50 in series [1] was determined as 150 nM; in [6] it was 900 nM.
What is called AUC is the area under the concentration-time curve, a measure of exposure. Lower therefore signals less exposure. Broadly, the half-life is the time in which the quantity being followed falls by half. A lower half-life goes with rapid decline. What is called bioavailability is the share of a dose that reaches the circulation, judged against a reference dose that is usually intravenous. Turning to `O=C(Nc1nc2cc(CN3CCCCC3)ccc2n1-c1ccc(CCO)cc1)c1cccc(C(F)(F)F)c1`, the AUC in [7] amounted to 175 ng·h/mL. In addition, the Ki in [4] was 700 nM; in series [1] it was 1.3 nM; in series [6], 12 nM. For the same molecule, in series [8], the clearance is 36.7 mL/min/kg. In series [5], the IC50 was less than 100 nM. This molecule also had a half-life in [9] of 1.3 h. The bioavailability in series [10] is 19%.
As to `O=C(Nc1nc2cc(CN3CCCCC3)ccc2n1[C@H]1CC[C@@H](CO)CC1)c1cccc(C(F)(F)F)c1`, the Ki worked out at 130 nM in series [4], 0.42 nM in series [1] and 72 nM in series [6]. The IC50 in [5] was less than 100 nM.
Regarding `O=C(Nc1nc2cc(CN3CCCCC3)ccc2n1[C@H]1CC[C@@H](CO)CC1)c1cccc([N+](=O)[O-])c1`, in series [7], the AUC amounted to 84 ng·h/mL. For the same molecule, the Ki in series [4] came to 30 nM; in series [1], 0.7 nM; in [6] it was 48 nM. Besides, the Ratio Ki is 68 in series [11] and 43 in series [12]. Further, the clearance in [8] was 40 mL/min/kg. Besides, the half-life in series [9] is 4.8 h. In [10], this molecule yielded a bioavailability of 10%.
In the case of `O=C(Nc1nc2cc(F)ccc2n1CCCO)c1cccc([N+](=O)[O-])c1`, in series [1], the Ki came to 38.5 nM.
Regarding `O=C(Nc1nc2cc(CN3CCCCC3)ccc2n1-c1ccccc1)c1cccc(C(F)(F)F)c1`, the AUC in [7] is 1020 ng·h/mL. Besides, the inhibition constant Ki in series [4] is 2500 nM; in series [1], 2.8 nM; in series [6], 608 nM. For the same molecule, the clearance in series [8] is 9 mL/min/kg. Besides, the IC50 in [5] came to 300 nM. The molecule also had a half-life in series [9] of 23.7 h. For the same molecule, the bioavailability in [10] was 46%.
In the case of `O=C(Nc1nc2cc(F)ccc2n1[C@H]1CC[C@H](CO)C1)c1cccc([N+](=O)[O-])c1`, in [1], the Ki is 11 nM.
Consider `O=C(Nc1nc2cc(CN3CCCC3=O)ccc2n1[C@H]1CC[C@H](O)CC1)c1cccc([N+](=O)[O-])c1`, for which the Ki in series [1] was 0.5 nM. Also, in series [2], the Papp is less than 1 ×10⁻⁶ cm/s. The concentration in solution in series [3] (solubility) was 0.8 µg/mL (≈ 1.68 µM).
Regarding `O=C(Nc1nc2cc(CN3CCOCC3)ccc2n1[C@H]1CC[C@H](O)CC1)c1cccc([N+](=O)[O-])c1`, in series [1], the Ki is 3.8 nM. The Papp in series [2] was less than 1 ×10⁻⁶ cm/s. In series [3], the concentration in solution (solubility) came to 29 µg/mL (≈ 60.5 µM).
As to `O=C(Nc1nc2cc(F)ccc2n1[C@H]1CC[C@@H](CO)CC1)c1cccc([N+](=O)[O-])c1`, in [1], the Ki turned out to be 1.6 nM.
For `O=C(Nc1nc2ccc(CO)cc2n1[C@H]1CC[C@@H](CO)CC1)c1cccc(C(F)(F)F)c1`, the Ki stood at 1300 nM in series [4] and 0.48 nM in series [1]. The IC50 in series [5] was less than 100 nM.
`O=C(Nc1nc2cc(F)ccc2n1[C@H]1CC[C@@H](CO)C1)c1cccc([N+](=O)[O-])c1`: the Ki in series [1] was 7.8 nM.
Same read-out and setting: the value for `O=C(Nc1nc2ccc(F)cc2[nH]1)c1cccc([N+](=O)[O-])c1` was 4500 nM; that for `O=C(Nc1nc2cc(F)ccc2n1[C@H]1CC[C@H](CO)CC1)c1cccc([N+](=O)[O-])c1` was 6.4 nM; that for `O=C(Nc1nc2cc(F)ccc2n1[C@H]1CC[C@H](O)CC1)c1cccc([N+](=O)[O-])c1` was 6.5 nM.
Regarding `O=C(Nc1nc2cc(CN3CCCCC3)ccc2n1[C@H]1CC[C@H](O)CC1)c1cccc([N+](=O)[O-])c1`, the AUC in series [7] turned out to be 124 ng·h/mL. Also, the Ki in series [4] was found to be 15 nM; in series [1] it was 2.8 nM; in series [6], 18 nM. Besides, the Selectivity ratio in [13], in series [14], in series [15], in series [16], in series [17] and in series [18] was more than 100 in each case. The Selectivity ratio in series [19] and in series [20] was more than 100 in each case. Further, the Ratio Ki in [11] came to 6.4; in [12], 5.3. This molecule showed a clearance in series [8] of 41.7 mL/min/kg. Besides, the Papp in series [2] amounted to 6.6 ×10⁻⁶ cm/s. This molecule also gave a half-life in series [9] of 2.1 h. This molecule also showed a solubility in series [3] of more than 50 µg/mL. Also, in series [10], the bioavailability was determined as 16%.
Regarding `CC(C)(C)C(=O)Nc1ccc2c(c1)nc(NC(=O)c1cccc(C(F)(F)F)c1)n2[C@H]1CC[C@@H](CO)CC1`, the values for the Ki in series [4] and in series [1] were 2500 nM and 0.34 nM, respectively. For the same molecule, the IC50 in series [5] stood at 100 nM.
